From PubChem
This is a sample that favours compounds with a hit; in the whole collection about 0.91% have one here.
Tb hexokinase = T. brucei hexokinase 1 inhibition; recombinant TbHK1, G6PDH-coupled NADH A340; inhibition, % at 10 µM; 0.11% of 220,000 active; AID 1430;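 active means inhibition of 50% or more in the single-dose primary screen; inactive means inhibition below 50%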
G6PDH counter = counter-screen for G6PDH assay hits: L. mesenteroides G6PDH inhibition; Purified L. mesenteroides G6PDH, diaphorase/resazurin coupled fluorescence, 45 min; inhibition, % at 5 µM; 0.12% of 200,000 active; AID 1020; in the data active means inhibition above about 50%
PMI act hi M6P = PMI (human) activation, high substrate; P34949; coupled PMI enzyme assay, resazurin fluorescence, 20 min; active compounds read high; 1 = untreated enzyme, 0 = substrate-free blank; activation factor at 20 µM; 0.34% of 190,000 active; AID 1216;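 active means activation factor of 2 or more at 20 µM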
Target sequence (P34949 whole entry, looked up): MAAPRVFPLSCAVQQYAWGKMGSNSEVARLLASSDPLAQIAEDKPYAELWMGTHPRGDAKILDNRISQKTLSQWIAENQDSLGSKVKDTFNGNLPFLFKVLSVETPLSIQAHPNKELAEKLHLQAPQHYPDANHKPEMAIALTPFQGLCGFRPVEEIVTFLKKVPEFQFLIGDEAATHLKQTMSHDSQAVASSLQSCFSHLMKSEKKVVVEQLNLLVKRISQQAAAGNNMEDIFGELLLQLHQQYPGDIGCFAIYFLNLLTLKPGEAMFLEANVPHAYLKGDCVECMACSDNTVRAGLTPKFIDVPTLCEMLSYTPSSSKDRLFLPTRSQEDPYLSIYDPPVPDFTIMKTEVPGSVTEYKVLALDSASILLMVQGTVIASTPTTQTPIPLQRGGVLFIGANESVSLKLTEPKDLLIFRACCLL
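Test system: human phosphomannose isomerase with PGI, G6PDH, diaphorase coupling enzymes; Amount: PMI at 15 ng/mL final; Reagent: Mannose-6-phosphate 1.0 mM (near-saturating) plus 0.22 mM NADP+; Timing: 20 min, room temperature; Technique: resorufin fluorescence at Ex 544/Em 590 nm; Dosing: 20 µM single dose.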
PMI act = increases human mannose-6-phosphate isomerase activity; AID 1214; activation factor at 20 µM; P34949; purified human PMI, coupled resazurin fluorescence, 20 min; active compounds read high; 1 = vehicle control, 0 substrate-free wells; 0.005% of 190,000 active;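 active means activation factor of 2 or more at 20 µM, relative to plate controls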
p97 inhibitor = blocks human p97 ATPase activity; 0.42% of 220,000 active; AID 1481; recombinant p97 ATPase, Kinase-Glo ATP luminescence, 3 h; inhibition, % at 8 µM; in the data active means inhibition above about 15%
Redox H2O2 prof = compounds producing H2O2 with reducing agent – biochemical, NIH compound library profiling, artefact control for MLSCN library redox annotation, primary screen; DTT-dependent redox cycling H2O2, phenol red/HRP absorbance; 100% = 100 µM peroxide control, 0% = buffer; activation, % at 10 µM; 0.03% of 200,000 active;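 active means activation of at least 50% relative to the plate's high and low controls in the primary single-dose screen; inactive means activation below 50%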;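 further: compound incubated with DTT at 0.8 mM final as the reducing agent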
DTT redox conf = redox cycling H2O2 generation, confirmed. shares compounds with Redox H2O2 prof. DTT-dependent redox cycling H2O2, phenol red-HRP absorbance. EC50, µM. 40% of 60 active;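 active means EC50 under a set limit for hydrogen peroxide production with the reducing agent DTT present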
p97 inh conf = confirmation of human p97 ATPase inhibitors | shares compounds with p97 inhibitor | recombinant p97 ATPase, Kinase-Glo ATP luminescence | inhibition, % at 8 µM | 44% of 760 active;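 active means percent inhibition of p97 ATPase above a set limit, the primary screen's mean plus 3 SD, cut at about 15% in these data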
Each line names hits and unclear results; the compound was inactive in the other large screens (follow-up assays come after a bar, where shown).

O=C(CNS(=O)(=O)c1ccc(Br)s1)N1CCC2(CC1)OCCO2	none
O=C1NC(=O)[C@]2(Cc3ccccc3N3CCN(c4ccccc4)CC32)C(=O)N1c1ccccc1 (stereo partly specified)	PMI act hi M6P 2.1
CCCCn1c(NC(=O)c2ccco2)c(C(=O)OCC)c2nc3ccccc3nc21	p97 inhibitor 33, Redox H2O2 prof 81 | DTT redox conf inactive | p97 inh conf 35
Cn1c(O)c(C(=Nc2ccccc2)SCc2ccccc2Cl)c(=O)n(C)c1=O	none (no result: G6PDH counter, PMI act hi M6P, PMI act, Redox H2O2 prof)
CCCCn1c(NS(=O)(=O)c2ccc(C)cc2)c(C(=O)OCC)c2nc3ccccc3nc21	none
C=C1N2CCC(CC2)C1(O)c1ccc(C)c(C)c1 (stereo unspecified)	none
O=C(Nc1ccccc1)OC1CN=C(N[N+](=O)[O-])NC1 (stereo unspecified)	none
COc1ccc(/C=C2/C(=O)NC(=O)N(c3ccccc3)C2=O)cc1CN1C(=O)c2ccccc2C1=O	none (no result: G6PDH counter, PMI act hi M6P, PMI act, Redox H2O2 prof)
CN1C(=O)NC(=O)[C@]2(Cc3ccccc3N3CCN(c4ccccc4)CC32)C1=O (stereo partly specified)	PMI act hi M6P 2.1
O=C1NC(=O)[C@]2(Cc3ccccc3N3CCN(c4ccccc4)CC32)C(=O)N1Cc1ccccc1 (stereo partly specified)	PMI act hi M6P 2.1
CCOC(=O)c1ccc(N2C(=O)CC(N3CC=C(c4ccc(F)cc4)CC3)C2=O)cc1 (stereo unspecified)	PMI act hi M6P 2
CCn1nc(/C=C/c2ccccc2)nc2c(=O)n(C)c(=O)nc1-2	G6PDH counter 61, p97 inhibitor 34, Redox H2O2 prof 152 | DTT redox conf inactive | p97 inh conf 37
O=C(O)CCn1cc(C=C2C(=O)NC(=S)NC2=O)c(-c2ccccc2)n1	none
CSC(=Nc1ccccc1)c1c(O)n(C)c(=O)n(C)c1=O	PMI act hi M6P 2.2
CCC12C=CCN3CCC4(c5cc(Br)c(OC)cc5N(C)C4C(O)(C(=O)OC)C1OC(C)=O)C32 (stereo unspecified)	none
Cn1ccc(NC(=O)CCl)n1	none
CCC1(C)OC(c2ccccc2)=C/C(=C/C=C2C(=O)NC(=O)NC2=O)O1 (stereo unspecified)	none
O=C(O)CCn1cc(C=C2C(=O)NC(=S)NC2=O)c(-c2cc3ccccc3oc2=O)n1	PMI act hi M6P 2.3
Cc1ccc(/C=C2\C(=O)NC(=S)N(c3ccccc3F)C2=O)s1	none
COc1ccc(C(C)=O)cc1CC(C(=O)c1ccccc1)N(C)C (stereo unspecified)	none
COc1ccc(/C=C2/C(=O)NC(=S)N(C3CC3)C2=O)cc1CN1C(=O)c2ccccc2C1=O	PMI act hi M6P 2
CN1CN(c2cccc([N+](=O)[O-])c2)CN=C1N[N+](=O)[O-]	none
CC(=O)OC1(c2ccccc2)CCN(C)C(C)C1C (stereo unspecified)	none
CC(=O)NC(Cc1ccc(N(CCCl)CCCl)cc1)C(=O)NC(CC(C)C)C(=O)O (stereo unspecified)	PMI act hi M6P 2
Cc1cccnc1NC1=NCC(C)S1 (stereo unspecified)	Redox H2O2 prof 71 | DTT redox conf inactive
O=C1NS(=O)c2cc([N+](=O)[O-])cc([N+](=O)[O-])c21 (stereo unspecified)	PMI act hi M6P 2
C=CCN1C(=O)/C(=C/c2cccs2)C(=O)NC1=S	none
CCOC(=O)c1cc(CC)sc1/N=C/C1C(=O)NC(=S)NC1=O	PMI act hi M6P 2.3
CNP(=S)(NC)OCCOc1ccc(OC)cc1	none
CN1C(=O)NC(=O)C2(Cc3ccccc3N3CCOCC32)C1=O (stereo unspecified)	none
N/C(=N\[N+](=O)[O-])N1CCN(C(=O)c2ccccc2)CC1	none
C=C1N2CCC(CC2)C1(O)c1ccc(C)cc1 (stereo unspecified)	PMI act hi M6P 2.1
COc1cccc(O)c1CN1CCCC(C(=O)c2ccccc2SC)C1 (stereo unspecified)	none
O=C1NC(=O)N(Cc2ccco2)C(=O)/C1=C/c1ccc(-c2cccc([N+](=O)[O-])c2)o1	p97 inhibitor 15
O=c1[nH]c(=O)n(Cc2ccco2)c(O)c1C=NCCN1CCNCC1	none (no result: G6PDH counter, PMI act hi M6P, PMI act, Redox H2O2 prof)
O=C1NC(=S)NC(=O)C1=Cc1ccc2c(c1)CCN2CCCCl	p97 inhibitor 18 (no result: G6PDH counter, PMI act hi M6P, PMI act, Redox H2O2 prof)
Cc1ccc(N/N=C/c2c(O)n(-c3ccccc3)c(=O)[nH]c2=O)cc1	PMI act hi M6P 2.5
Cc1ccc(/C=C2\C(=O)NC(=S)N(c3ccc(F)cc3)C2=O)s1	PMI act hi M6P 2.1
CCOC(=O)C(NC(=O)C(Cc1ccc(N(CCCl)CCCl)cc1)NC(C)=O)C(C)C (stereo unspecified)	none
CC1CCN(CC(=O)c2ccccc2Cl)CC1	PMI act hi M6P 2
O=C1NC(=S)N(Cc2ccco2)C(=O)/C1=C\c1cccs1	Tb hexokinase 81, p97 inhibitor 41
CCC12CN3CCN(CC(C3)/C1=N/NC(=O)c1ccncc1)C2	none
O=C1C=Cc2ccccc2C1=O	G6PDH counter 62
O=C1CC(N2CC=C(c3ccc(F)cc3)CC2)C(=O)N1c1ccc(F)cc1 (stereo unspecified)	none
O=C1NC(=O)N(CCc2ccc(F)cc2)C(=O)/C1=C/c1ccco1	PMI act hi M6P 2
O=c1c2ccccc2nc(CSc2ncnc3nc[nH]c23)n1-c1ccc(Cl)c(Cl)c1	none
COc1cc(CN2CCCC(C(=O)c3sccc3C)C2)cc(OC)c1O (stereo unspecified)	G6PDH counter 57
CC1=CC(=C2C(=O)NC(=S)NC2=O)C=C(C(F)(F)F)N1C	none
CCn1nc(-c2cccs2)nc2c(=O)n(C)c(=O)nc1-2	G6PDH counter 58 (no result: Tb hexokinase, p97 inhibitor, Redox H2O2 prof)
CCOc1cccc(OCC)c2c(C)[n+](CC3CCCO3)c(C)c1-2 (stereo unspecified)	PMI act hi M6P 2
